# Experimental data published in ChEMBL document CHEMBL1128395, “Design and synthesis of novel inhibitors of HIV-1 reverse transcriptase” (J Med Chem, 1995).
# pEC50, pIC50: −log10 of the molar value.
# Legend:
# MT4 = test: Compound was evaluated for effective concentration required to achieve 50% protection of MT-4 cells against cytopathic effect of HIV-1; assay type: functional, cell-based; settings: Homo sapiens
# [1] = biological target: Human immunodeficiency virus type 1 reverse transcriptase (Human immunodeficiency virus 1, UniProt Q72547); test: Inhibitory activity against HIV-1 Reverse transcriptase
# Outline: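 Cell-free HIV-1 reverse transcriptase inhibition assay, with TIBO and BI-RG-587 run as reference inhibitors. IC50 is the inhibitor concentration giving 50% enzyme inhibition, taken as the mean of at least two independent assays.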
pIC50 [1],Compound,pEC50 (MT4)
,Cc1c(O)nc(O)nc1Sc1ccccc1,< 3.60
4.30,CCOCn1c2c(c(=O)[nH]c1=O)CNc1ccccc1S2,
< 4.00,O=c1[nH]c(=O)n(COCCO)c2c1C(c1ccccc1)Nc1ccccc1S2 (configuration not stated),
4.94,CC(=O)OCCOCn1c2c(c(=O)[nH]c1=O)CNc1ccccc1S2,
< 4.00,O=c1[nH]c(=O)n(COCCO)c2c1C(c1ccc([N+](=O)[O-])cc1)Nc1ccccc1S2 (configuration not stated),
< 4.00,CC(=O)OCCOCn1c2c(c(=O)[nH]c1=O)C(c1ccccc1)Nc1ccccc1S2 (configuration not stated),
4.83,CC(=O)OCCOCn1c2c(c(=O)[nH]c1=O)CN(C)c1ccccc1S2,
< 4.00,CC(=O)OCCOCn1c2c(c(=O)[nH]c1=O)C(=O)Nc1ccccc1S2,
< 4.00,CC(=O)OCCOCn1c2c(c(=O)n(C)c1=O)CNc1ccccc1S2,
6.19,CCOCCOCn1c2c(c(=O)[nH]c1=O)CNc1ccccc1S2,
< 4.00,O=c1[nH]c(=O)n(COCCO)c2c1CNc1ccccc1S2,
< 4.00,O=c1[nH]c2c(c(=O)[nH]1)CNc1ccccc1S2 [PYRIMIDOBENZOTHIAZEPINE],
